Experimental data published in ChEMBL document CHEMBL1145427, “Quick assembly of 1,4-diphenyltriazoles as probes targeting beta-amyloid aggregates in Alzheimer's disease” (J Med Chem, 2007).
Each block holds one compound with its values, some of them ahead of it.

How the values were obtained:
Spleen [1] = assay: Biodistribution in ICR mouse spleen at 5 to 10 uCi, iv after 1 hr; format: ADME, organism-based; conditions: in vivo
How it was run: (§1)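 Male ICR mice (22–25 g) under isoflurane anesthesia; [125I] or [18F] tracer (5–10 μCi) in 0.15 mL of 0.1% bovine serum albumin solution injected into the tail vein. Groups of n = 3 per time point, killed by cervical dislocation. Organs removed, weighed and gamma-counted against diluted aliquots of injected dose, giving % dose/organ and % ID/g. Total blood activity assumed as 7% of body weight.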

Heart [2] = assay: Biodistribution in ICR mouse heart at 5 to 10 uCi, iv after 2 hrs; format: ADME, organism-based; conditions: in vivo; how it was run: as §1
Thyroid gland [3] = assay: Biodistribution in ICR mouse thyroid at 5 to 10 uCi, iv after 2 mins; format: ADME, organism-based; conditions: in vivo; how it was run: as §1
Blood [4] = assay: Biodistribution in ICR mouse blood at 5 to 10 uCi, iv after 30 mins; format: ADME, organism-based; conditions: in vivo, 0.5 h; how it was run: as §1
Thyroid gland [5] = assay: Biodistribution in ICR mouse thyroid at 5 to 10 uCi, iv after 1 hr; format: ADME, organism-based; conditions: in vivo; how it was run: as §1
Muscle tissue [6] = assay: Biodistribution in ICR mouse muscle at 5 to 10 uCi, iv after 2 hrs; format: ADME, organism-based; conditions: in vivo; how it was run: as §1
Thyroid gland [7] = assay: Biodistribution in ICR mouse thyroid at 5 to 10 uCi, iv after 30 mins; format: ADME, organism-based; conditions: in vivo, 0.5 h; how it was run: as §1
Zone of skin [8] = assay: Biodistribution in ICR mouse skin at 5 to 10 uCi, iv after 30 mins; format: ADME, organism-based; conditions: in vivo, 0.5 h; how it was run: as §1
Muscle tissue [9] = assay: Biodistribution in ICR mouse muscle at 5 to 10 uCi, iv after 2 mins; format: ADME, organism-based; conditions: in vivo; how it was run: as §1
Zone of skin [10] = assay: Biodistribution in ICR mouse skin at 5 to 10 uCi, iv after 1 hr; format: ADME, organism-based; conditions: in vivo; how it was run: as §1
Lung [11] = assay: Biodistribution in ICR mouse lung at 5 to 10 uCi, iv after 2 hrs; format: ADME, organism-based; conditions: in vivo; how it was run: as §1
Heart [12] = assay: Biodistribution in ICR mouse heart at 5 to 10 uCi, iv after 1 hr; format: ADME, organism-based; conditions: in vivo; how it was run: as §1
Kidney [13] = assay: Biodistribution in ICR mouse kidney at 5 to 10 uCi, iv after 2 hrs; format: ADME, organism-based; conditions: in vivo; how it was run: as §1
Liver [14] = assay: Biodistribution in ICR mouse liver at 5 to 10 uCi, iv after 2 hrs; format: ADME, organism-based; conditions: in vivo; how it was run: as §1
Heart [15] = assay: Biodistribution in ICR mouse heart at 5 to 10 uCi, iv after 30 mins; format: ADME, organism-based; conditions: in vivo, 0.5 h; how it was run: as §1
Zone of skin [16] = assay: Biodistribution in ICR mouse skin at 5 to 10 uCi, iv after 2 mins; format: ADME, organism-based; conditions: in vivo; how it was run: as §1
Brain [17] = assay: Biodistribution in ICR mouse brain at 5 to 10 uCi, iv after 30 mins; format: ADME, organism-based; conditions: in vivo, 0.5 h; how it was run: as §1
Muscle tissue [18] = assay: Biodistribution in ICR mouse muscle at 5 to 10 uCi, iv after 30 mins; format: ADME, organism-based; conditions: in vivo, 0.5 h; how it was run: as §1
Liver [19] = assay: Biodistribution in ICR mouse liver at 5 to 10 uCi, iv after 2 mins; format: ADME, organism-based; conditions: in vivo; how it was run: as §1
Zone of skin [20] = assay: Biodistribution in ICR mouse skin at 5 to 10 uCi, iv after 2 hrs; format: ADME, organism-based; conditions: in vivo; how it was run: as §1
Kidney [21] = assay: Biodistribution in ICR mouse kidney at 5 to 10 uCi, iv after 1 hr; format: ADME, organism-based; conditions: in vivo; how it was run: as §1
[22] = Partition coefficient, log P of the compound; format: physicochemical; conditions: octanol/water
How it was run: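 [125I] or [18F] tracer mixed with 3 g each of 1-octanol and 0.1 M phosphate buffer pH 7.4. Vortexed 3 min at room temperature, then centrifuged 5 min. Two 0.5 g samples from each layer counted; PC is the ratio of cpm/g in octanol to cpm/g in buffer. The octanol layer was repartitioned until values were consistent.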

Brain [23] = assay: Biodistribution in ICR mouse brain at 5 to 10 uCi, iv after 2 hrs; format: ADME, organism-based; conditions: in vivo; how it was run: as §1
Heart [24] = assay: Biodistribution in ICR mouse heart at 5 to 10 uCi, iv after 2 mins; format: ADME, organism-based; conditions: in vivo; how it was run: as §1
Spleen [25] = assay: Biodistribution in ICR mouse spleen at 5 to 10 uCi, iv after 30 mins; format: ADME, organism-based; conditions: in vivo, 0.5 h; how it was run: as §1
Lung [26] = assay: Biodistribution in ICR mouse lung at 5 to 10 uCi, iv after 2 mins; format: ADME, organism-based; conditions: in vivo; how it was run: as §1
Spleen [27] = assay: Biodistribution in ICR mouse spleen at 5 to 10 uCi, iv after 2 hrs; format: ADME, organism-based; conditions: in vivo; how it was run: as §1
Lung [28] = assay: Biodistribution in ICR mouse lung at 5 to 10 uCi, iv after 30 mins; format: ADME, organism-based; conditions: in vivo, 0.5 h; how it was run: as §1
Kidney [29] = assay: Biodistribution in ICR mouse kidney at 5 to 10 uCi, iv after 2 mins; format: ADME, organism-based; conditions: in vivo; how it was run: as §1
Liver [30] = assay: Biodistribution in ICR mouse liver at 5 to 10 uCi, iv after 30 mins; format: ADME, organism-based; conditions: in vivo, 0.5 h; how it was run: as §1
Muscle tissue [31] = assay: Biodistribution in ICR mouse muscle at 5 to 10 uCi, iv after 1 hr; format: ADME, organism-based; conditions: in vivo; how it was run: as §1
Blood [32] = assay: Biodistribution in ICR mouse blood at 5 to 10 uCi, iv after 2 hrs; format: ADME, organism-based; conditions: in vivo; how it was run: as §1
Blood [33] = assay: Biodistribution in ICR mouse blood at 5 to 10 uCi, iv after 2 mins; format: ADME, organism-based; conditions: in vivo; how it was run: as §1
Spleen [34] = assay: Biodistribution in ICR mouse spleen at 5 to 10 uCi, iv after 2 mins; format: ADME, organism-based; conditions: in vivo; how it was run: as §1
Blood [35] = assay: Biodistribution in ICR mouse blood at 5 to 10 uCi, iv after 1 hr; format: ADME, organism-based; conditions: in vivo; how it was run: as §1
Brain [36] = assay: Biodistribution in ICR mouse brain at 5 to 10 uCi, iv after 2 mins; format: ADME, organism-based; conditions: in vivo; how it was run: as §1
Kidney [37] = assay: Biodistribution in ICR mouse kidney at 5 to 10 uCi, iv after 30 mins; format: ADME, organism-based; conditions: in vivo, 0.5 h; how it was run: as §1
Brain [38] = assay: Biodistribution in ICR mouse brain at 5 to 10 uCi, iv after 1 hr; format: ADME, organism-based; conditions: in vivo; how it was run: as §1
Liver [39] = assay: Biodistribution in ICR mouse liver at 5 to 10 uCi, iv after 1 hr; format: ADME, organism-based; conditions: in vivo; how it was run: as §1
Lung [40] = assay: Biodistribution in ICR mouse lung at 5 to 10 uCi, iv after 1 hr; format: ADME, organism-based; conditions: in vivo; how it was run: as §1
[41] = Displacement of [125I]IMPY from beta amyloid protein plaques in Alzheimer's disease patient brain; set-up: species or system Homo sapiens
How it was run: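 Competition binding to pooled gray-matter homogenates from four AD brains (approximately 100 mg wet tissue/mL in PBS pH 7.4; 20–50 μg per tube). [125I]2 at 0.04–0.06 nM; inhibitors 10^-5–10^-10 M in PBS with 0.1% BSA; final volume 1 mL. Nonspecific binding with 600 nM 2. Incubated 37 °C, 2 h; GF/B filtration, gamma counting. Ki from nonlinear regression.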

- Drug uptake (Spleen [1]): 1.66 % ID/g
- Drug uptake (Heart [2]): 1.83 % ID/g
- Drug uptake (Thyroid gland [3]): 1.41 % ID/g
- Drug uptake (Blood [4]): 2.65 % ID/g
- Drug uptake (Thyroid gland [5]): 3.25 % ID/g
- Drug uptake (Muscle tissue [6]): 1.11 % ID/g
- Drug uptake (Thyroid gland [7]): 1.89 % ID/g
- Drug uptake (Zone of skin [8]): 1.82 % ID/g
- Drug uptake (Muscle tissue [9]): 0.73 % ID/g
- Drug uptake (Zone of skin [10]): 1.72 % ID/g
- Drug uptake (Lung [11]): 1.79 % ID/g
- Drug uptake (Heart [12]): 2.02 % ID/g
- Drug uptake (Kidney [13]): 2.01 % ID/g
- Drug uptake (Liver [14]): 2.69 % ID/g
- Drug uptake (Heart [15]): 2.28 % ID/g
- Drug uptake (Zone of skin [16]): 0.51 % ID/g
- Drug uptake (Brain [17]): 2.53 % ID/g
- Drug uptake (Muscle tissue [18]): 1.51 % ID/g
- Drug uptake (Liver [19]): 11.6 % ID/g
- Drug uptake (Zone of skin [20]): 1.42 % ID/g
- Drug uptake (Kidney [21]): 2.44 % ID/g
- logP [22]: 2.7
- Drug uptake (Brain [23]): 2.08 % ID/g
- Drug uptake (Heart [24]): 4.25 % ID/g
- Drug uptake (Spleen [25]): 2.21 % ID/g
- Drug uptake (Lung [26]): 5.68 % ID/g
- Drug uptake (Spleen [27]): 1.43 % ID/g
- Drug uptake (Lung [28]): 2.72 % ID/g
- Drug uptake (Kidney [29]): 6.94 % ID/g
- Drug uptake (Liver [30]): 5.54 % ID/g
- Drug uptake (Muscle tissue [31]): 1.33 % ID/g
- Drug uptake (Blood [32]): 2.3 % ID/g
- Drug uptake (Blood [33]): 2.63 % ID/g
- Drug uptake (Spleen [34]): 4.04 % ID/g
- Drug uptake (Blood [35]): 2.45 % ID/g
- Drug uptake (Brain [36]): 5.92 % ID/g
- Drug uptake (Kidney [37]): 3.35 % ID/g
- Drug uptake (Brain [38]): 2.34 % ID/g
- Drug uptake (Liver [39]): 3.52 % ID/g
- Drug uptake (Lung [40]): 2.03 % ID/g
SMILES: CN(C)c1ccc(-c2cn(-c3ccc(OCC[18F])cc3)nn2)cc1

- Drug uptake (Spleen [1]): 0.58 % ID/g
- Drug uptake (Heart [2]): 0.23 % ID/g
- Drug uptake (Thyroid gland [3]): 1.57 % ID/g
- Drug uptake (Blood [4]): 1.91 % ID/g
- Drug uptake (Thyroid gland [5]): 16.87 % ID/g
- Drug uptake (Muscle tissue [6]): 0.1 % ID/g
- Drug uptake (Thyroid gland [7]): 9.62 % ID/g
- Drug uptake (Zone of skin [8]): 1.41 % ID/g
- Drug uptake (Muscle tissue [9]): 0.89 % ID/g
- Drug uptake (Zone of skin [10]): 0.41 % ID/g
- Drug uptake (Lung [11]): 0.76 % ID/g
- Drug uptake (Heart [12]): 0.69 % ID/g
- Drug uptake (Kidney [13]): 0.35 % ID/g
- Drug uptake (Liver [14]): 0.76 % ID/g
- Drug uptake (Heart [15]): 1.93 % ID/g
- Drug uptake (Zone of skin [16]): 0.93 % ID/g
- Drug uptake (Brain [17]): 2.84 % ID/g
- Drug uptake (Muscle tissue [18]): 1.03 % ID/g
- Drug uptake (Liver [19]): 15.6 % ID/g
- Drug uptake (Zone of skin [20]): 0.11 % ID/g
- Drug uptake (Kidney [21]): 2.69 % ID/g
- logP [22]: 2.7
- Drug uptake (Brain [23]): 1.29 % ID/g
- Drug uptake (Heart [24]): 5.79 % ID/g
- Drug uptake (Spleen [25]): 1.29 % ID/g
- Drug uptake (Lung [26]): 7.65 % ID/g
- Drug uptake (Spleen [27]): 0.17 % ID/g
- Drug uptake (Lung [28]): 2.4 % ID/g
- Drug uptake (Kidney [29]): 9.01 % ID/g
- Drug uptake (Liver [30]): 5.06 % ID/g
- Drug uptake (Muscle tissue [31]): 0.36 % ID/g
- Drug uptake (Blood [32]): 0.31 % ID/g
- Drug uptake (Blood [33]): 3.23 % ID/g
- Drug uptake (Spleen [34]): 3.98 % ID/g
- Drug uptake (Blood [35]): 0.75 % ID/g
- Drug uptake (Brain [36]): 6.56 % ID/g
- Drug uptake (Kidney [37]): 3.68 % ID/g
- Drug uptake (Brain [38]): 1.81 % ID/g
- Drug uptake (Liver [39]): 2.06 % ID/g
- Drug uptake (Lung [40]): 0.88 % ID/g
SMILES: CN(C)c1ccc(-c2cn(-c3ccc(OCCC[18F])cc3)nn2)cc1

- Ki [41]: 16.5 nM
SMILES: CN(C)c1ccc(-c2cn(-c3ccc(OCCOCCOCCO)cc3)nn2)cc1
